Experimental data published in ChEMBL document CHEMBL3994667, “Small Molecule Lysyl Oxidase-like 2 (LOXL2) Inhibitors: The Identification of an Inhibitor Selective for LOXL2 over LOX” (ACS Med Chem Lett, 2017).

What was measured:
[1] = target: T1, Lysyl oxidase homolog 2 (Mus musculus, UniProt P58022); experiment: Inhibition of full length recombinant mouse LOXL2 expressed in CHO cells assessed as reduction in H2O2 production using DAP as substrate preincubated for 2 hrs followed by substrate addition measured every 2 minutes for 50 minutes in presence of BSA by Amplex red dye based fluorescence assay; type: cell-based
T1 sequence (P58022 whole entry): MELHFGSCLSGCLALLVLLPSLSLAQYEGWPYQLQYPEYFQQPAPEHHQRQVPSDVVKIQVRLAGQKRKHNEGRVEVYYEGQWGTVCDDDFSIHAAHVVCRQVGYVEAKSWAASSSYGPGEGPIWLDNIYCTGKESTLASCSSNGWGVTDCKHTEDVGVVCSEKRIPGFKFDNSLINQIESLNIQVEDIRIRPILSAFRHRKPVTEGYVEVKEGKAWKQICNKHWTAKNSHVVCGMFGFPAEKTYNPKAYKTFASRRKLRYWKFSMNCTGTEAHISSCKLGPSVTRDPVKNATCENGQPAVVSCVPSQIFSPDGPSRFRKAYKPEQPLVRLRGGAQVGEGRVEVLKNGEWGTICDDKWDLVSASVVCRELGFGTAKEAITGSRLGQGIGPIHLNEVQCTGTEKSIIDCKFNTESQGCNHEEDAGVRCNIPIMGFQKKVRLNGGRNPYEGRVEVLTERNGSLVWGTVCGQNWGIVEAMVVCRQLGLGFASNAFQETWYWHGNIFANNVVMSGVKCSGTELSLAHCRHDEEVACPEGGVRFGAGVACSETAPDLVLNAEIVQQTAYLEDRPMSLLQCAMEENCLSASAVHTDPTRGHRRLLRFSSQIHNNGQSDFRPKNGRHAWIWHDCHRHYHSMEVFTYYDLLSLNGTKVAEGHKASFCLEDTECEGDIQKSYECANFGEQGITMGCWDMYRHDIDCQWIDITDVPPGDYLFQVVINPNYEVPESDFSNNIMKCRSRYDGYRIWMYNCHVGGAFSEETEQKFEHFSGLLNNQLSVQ
Method in brief: (§1)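 Rodent LOXL2 is tested under the same conditions as the BSA-supplemented assay: conditioned media plus BSA, with DAP as substrate and Amplex Red detection of H2O2. Species are mouse and rat. IC50 is the geometric mean x/÷ geometric standard deviation from 3 determinations.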

[2] = target: T2, Lysyl oxidase homolog 2 (Rattus norvegicus, UniProt B5DF27); experiment: Inhibition of full length recombinant rat LOXL2 expressed in CHO cells assessed as reduction in H2O2 production using DAP as substrate preincubated for 2 hrs followed by substrate addition measured every 2 minutes for 50 minutes in presence of BSA by Amplex red dye based fluorescence assay; method in brief: as §1
T2 sequence (B5DF27 whole entry): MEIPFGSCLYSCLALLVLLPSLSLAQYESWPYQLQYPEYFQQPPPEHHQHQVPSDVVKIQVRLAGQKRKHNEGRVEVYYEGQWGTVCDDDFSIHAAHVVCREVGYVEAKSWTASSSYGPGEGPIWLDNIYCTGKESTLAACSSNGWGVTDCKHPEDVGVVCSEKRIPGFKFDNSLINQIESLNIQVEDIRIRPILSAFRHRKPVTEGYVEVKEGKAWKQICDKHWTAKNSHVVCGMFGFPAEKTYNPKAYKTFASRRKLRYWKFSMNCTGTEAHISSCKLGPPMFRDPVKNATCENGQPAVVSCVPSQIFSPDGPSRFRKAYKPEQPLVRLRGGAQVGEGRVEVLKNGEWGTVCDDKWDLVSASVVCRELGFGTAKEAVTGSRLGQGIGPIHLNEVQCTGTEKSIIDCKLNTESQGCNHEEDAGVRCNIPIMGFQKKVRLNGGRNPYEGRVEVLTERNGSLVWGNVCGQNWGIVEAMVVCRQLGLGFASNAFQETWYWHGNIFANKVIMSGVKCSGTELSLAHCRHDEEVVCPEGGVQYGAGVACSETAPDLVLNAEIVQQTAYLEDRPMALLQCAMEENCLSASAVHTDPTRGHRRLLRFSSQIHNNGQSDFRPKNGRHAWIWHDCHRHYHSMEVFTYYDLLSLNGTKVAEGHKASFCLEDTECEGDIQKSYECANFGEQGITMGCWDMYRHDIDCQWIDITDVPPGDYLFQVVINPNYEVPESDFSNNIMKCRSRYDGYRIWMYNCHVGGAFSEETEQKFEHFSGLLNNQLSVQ

[3] = target: T3, Lysyl oxidase homolog 2 (Homo sapiens, UniProt Q9Y4K0); experiment: Inhibition of full length recombinant human LOXL2 expressed in CHO cells assessed as reduction in H2O2 production using DAP as substrate preincubated for 2 hrs followed by substrate addition measured every 2 minutes for 50 minutes by Amplex red dye based fluorescence assay
T3 sequence (Q9Y4K0 whole entry): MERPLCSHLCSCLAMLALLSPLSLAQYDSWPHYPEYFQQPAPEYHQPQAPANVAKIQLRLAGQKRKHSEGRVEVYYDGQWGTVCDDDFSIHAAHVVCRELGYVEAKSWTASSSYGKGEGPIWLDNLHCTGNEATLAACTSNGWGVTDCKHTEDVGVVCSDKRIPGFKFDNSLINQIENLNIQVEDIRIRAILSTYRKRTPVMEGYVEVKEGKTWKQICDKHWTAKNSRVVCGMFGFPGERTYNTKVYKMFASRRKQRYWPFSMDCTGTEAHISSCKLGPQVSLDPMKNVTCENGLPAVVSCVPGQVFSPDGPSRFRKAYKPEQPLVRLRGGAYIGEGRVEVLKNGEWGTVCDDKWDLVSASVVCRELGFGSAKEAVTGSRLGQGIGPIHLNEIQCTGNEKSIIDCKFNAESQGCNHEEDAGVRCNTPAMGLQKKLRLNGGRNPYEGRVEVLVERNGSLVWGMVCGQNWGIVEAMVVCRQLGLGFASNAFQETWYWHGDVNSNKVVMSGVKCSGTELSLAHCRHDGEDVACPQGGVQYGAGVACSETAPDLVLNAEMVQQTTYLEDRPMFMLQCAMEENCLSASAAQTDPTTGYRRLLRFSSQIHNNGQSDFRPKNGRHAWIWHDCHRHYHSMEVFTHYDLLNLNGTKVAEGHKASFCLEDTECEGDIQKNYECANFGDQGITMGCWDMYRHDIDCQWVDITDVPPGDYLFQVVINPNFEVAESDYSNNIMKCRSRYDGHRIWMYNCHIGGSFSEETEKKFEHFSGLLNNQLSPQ

## NCc1ccnc(Cl)c1
[1]
  IC50: 0.227 µM
[2]
  IC50: 0.136 µM
[3]
  IC50: 0.126 µM
